Results on one molecule are retold here after ChEMBL document CHEMBL3865824, “New (E)-1-alkyl-1H-benzo[d]imidazol-2-yl)methylene)indolin-2-ones: Synthesis, in vitro cytotoxicity evaluation and apoptosis inducing studies” (Eur J Med Chem, 2016).

As a reminder, the IC50 is the concentration needed to halve the response being measured.

Activity calls are given as the source filed them. The calls are words filed in the database; no cut-off is given here.

Data set [1] concerns MDA-MB-231. Put plainly: Induction of apoptosis in human MDA-MB-231 cells assessed as necrotic cells at 4 uM after 24 hrs by Annexin V-FITC/propidium iodide-staining based FACS analysis (reference value: 2.8 %). The format is functional. On the technique in general: A flow cytometer gives signals particle by particle.
For data set [2], the system named is MDA-MB-231. The data set can be described thus: Induction of apoptosis in human MDA-MB-231 cells assessed as early apoptotic cells at 1 uM after 24 hrs by Annexin V-FITC/propidium iodide-staining based FACS analysis (reference value: 4.1 %). The class given is functional.
The nature of data set [3]: Cytotoxicity against human MCF10A cells assessed as reduction in cell viability after 48 hrs by MTT assay. The class given is toxicity, cell-based, MCF-10A. Put shortly: (§1)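 Cells grown in DMEM or MEM with 10% FBS at 37 °C, 5% CO2. Seeded at 1×10^4 cells/well, incubated 48 h, then exposed to compound for 48 h with vehicle control. MTT (5 mg/mL stock) added for 4 h; formazan dissolved in DMSO, absorbance read at 570 nm. Preliminary screen at 50 µM. Compounds giving >50% inhibition were tested for dose-response curves; IC50 derived by linear regression of % inhibition versus concentration. Mean of three independent experiments in triplicate.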
A general note: Tetrazolium assays rely on reduction of a dye to a coloured formazan, in cell work by metabolically active cells.

Data set [4] concerns MDA-MB-231. Put plainly: Inhibition of F-actin polymerization in human MDA-MB-231 cells assessed as disruption of stress fibres at 1 to 4 uM after 12 hrs by rhodamine-phalloidin/hoechst […]-dual staining based confocal microscopic analysis. The class given is cell-based. Put shortly: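 MDA-MB-231 cells (1×10^6/well) were grown on coverslips for 24 h, then exposed 12 h to 1, 2 and 4 μM. After a PBS wash and fixation in 4% paraformaldehyde, F-actin was stained with rhodamine-phalloidin and nuclei with Hoechst […]. Slides were mounted in anti-fade reagent and imaged by confocal microscopy (20× objective).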

Data set [5] is described as follows: Cell cycle arrest in human MDA-MB-231 cells assessed as accumulation at G0/G1 phase at 2 uM after 24 hrs by propidium iodide staining based FACS analysis (reference value: 50.4 %). The format is functional. In short, it runs like this:
(§2)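 MDA-MB-231 at 1×10^6 cells/well treated with 1, 2 or 4 µM for 24 h, with a DMSO control. Cells harvested by trypsin, washed with PBS and fixed in 70% ethanol for 30 min at 4 °C. Stained 15 min at room temperature in the dark with PI buffer containing Triton X and DNase-free RNase A. Analysed by flow cytometry; G0/G1, S and G2/M fractions quantified.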

Data set [6] can be described thus: Cytotoxicity against human BT549 cells assessed as reduction in cell viability after 48 hrs by MTT assay. As to conditions: BT-549, 48 h. The format is functional, cell-based. Put shortly:
as §1

Data set [7] is described as follows: Cytotoxicity against HGC cells assessed as growth inhibition at 50 uM after 48 hrs by MTT assay relative to control. The class given is functional. The following applies: Homo sapiens, read-out: GI. Put shortly: as §1
Data set [8] deals with MDA-MB-231. The data set can be described thus: Induction of apoptosis in human MDA-MB-231 cells assessed as formation of condensed nuclei at 1 to 4 uM after 24 hrs by DAPI dye-based fluorescent microscopic analysis. The class given is functional, cell-based. In short, it runs like this:
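MDA-MB-231 grown at 1×10^6 cells/well in 6-well plates and treated at 1.0, 2.0 or 4.0 µM for 24 h, with untreated controls. Cells washed twice with PBS, fixed in 4% paraformaldehyde and stained with 10 µg/mL DAPI. Nuclei examined by fluorescence microscopy (excitation 359 nm, emission 461 nm) at 200×.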

Data set [9] is described as follows: Cell cycle arrest in human MDA-MB-231 cells assessed as accumulation at G0/G1 phase at 1 uM after 24 hrs by propidium iodide staining based FACS analysis (reference value: 50.4 %). The format is functional. In short, it runs like this:
as §2

Data set [10] deals with MDA-MB-231. The data set can be described thus: Induction of apoptosis in human MDA-MB-231 cells assessed as late apoptotic cells at 4 uM after 24 hrs by Annexin V-FITC/propidium iodide-staining based FACS analysis (reference value: 3.6 %). The format is functional.
Data set [11] is described as follows: Cytotoxicity against human MDA-MB-231 cells assessed as reduction in cell viability after 48 hrs by MTT assay. The following applies: MDA-MB-231, 48 h. The format is functional, cell-based. Put shortly:
as §1

The nature of data set [12]: Cytotoxicity against […] cells assessed as growth inhibition at 50 uM after 48 hrs by MTT assay relative to control. As to conditions: Mus musculus, 4T1, 48 h; read-out: GI. The class given is functional. In short, it runs like this:
as §1

A short description of data set [13]: Selectivity ratio of IC50 for human MCF10A cells to IC50 for human DU145 cells. The following applies: MCF10A cells versus DU145 cells, read-out: Ratio IC50. The format is ADME, cell-based, MCF-10A.
In data set [14] the test system is MDA-MB-231. Put plainly: Induction of apoptosis in human MDA-MB-231 cells assessed as increase in Bax expression after 24 hrs by Western blot analysis. The format is functional, cell-based. Put shortly: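 MDA-MB-231 treated at 1, 2 or 4 µM for 24 h. Whole-cell extracts prepared in RIPA buffer. Blots probed with rabbit anti-caspase-3, anti-Bcl2 and anti-β-actin (1:1000) and anti-Bax (1:500), then HRP secondaries and ECL detection. Membranes stripped and reprobed. Bands quantified by densitometry as fold change versus control. Mean ± SEM, n=3.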
(In general: In western blotting, separated proteins are transferred to a membrane and probed.)

Data set [15] concerns MDA-MB-231. The data set can be described thus: Induction of apoptosis in human MDA-MB-231 cells assessed as reduction in viable cells at 1 to 4 uM after 24 hrs by phase contrast microscopic analysis. The format is functional, cell-based. Put shortly:
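MDA-MB-231 cells were exposed for 24 h to 1, 2 and 4 μM beside a control. Morphology (shrinkage, deformation, number of viable cells) was examined and photographed by phase contrast microscopy.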

Data set [16] concerns MDA-MB-231. Put plainly: Induction of apoptosis in human MDA-MB-231 cells assessed as early apoptotic cells at 2 uM after 24 hrs by Annexin V-FITC/propidium iodide-staining based FACS analysis (reference value: 4.1 %). The class given is functional.
The subject of data set [17] is MDA-MB-231. Put plainly: Induction of apoptosis in human MDA-MB-231 cells assessed as early apoptotic cells after 24 hrs by Annexin V-FITC/propidium iodide-staining based FACS analysis. The class given is functional, cell-based.
Data set [18] can be described thus: Cell cycle arrest in human MDA-MB-231 cells assessed as accumulation at G0/G1 phase at 4 uM after 24 hrs by propidium iodide staining based FACS analysis (reference value: 50.4 %). The format is functional. Put shortly: as §2
Data set [19] is described as follows: Selectivity ratio of IC50 for human MCF10A cells to IC50 for human MDA-MB-231 cells. The class given is ADME, cell-based, MCF-10A. The following applies: MCF10A cells versus MDA-MB-231 cells, read-out: Ratio IC50.
The nature of data set [20]: Selectivity ratio of IC50 for human MCF10A cells to IC50 for […] cells. The following applies: MCF10A cells versus 4TI cells, read-out: Ratio IC50. The format is ADME, cell-based, MCF-10A.
The test system of data set [21] is MDA-MB-231. Put plainly: Induction of apoptosis in human MDA-MB-231 cells assessed as late apoptotic cells at 2 uM after 24 hrs by Annexin V-FITC/propidium iodide-staining based FACS analysis (reference value: 3.6 %). The class given is functional.
Data set [22] in a line: Cytotoxicity against human PC3 cells assessed as growth inhibition at 50 uM after 48 hrs by MTT assay relative to control. The class given is functional. The following applies: PC-3, 48 h, read-out: GI. In short, it runs like this: as §1
Data set [23] has as its system MDA-MB-231. Put plainly: Induction of apoptosis in human MDA-MB-231 cells assessed as cell membrane blebbing at 1 uM after 24 hrs by AO/EB-dual staining based fluorescent microscopic analysis. The format is functional. Put shortly:
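MDA-MB-231 plated at 1×10^6 cells/mL and treated at 1, 2 or 4 µM, with a DMSO control. Incubation time is given as 48 h in the methods and 24 h in the figure legend. AO and EB added at 10 µg/mL each. Cells viewed within 10 min by fluorescence microscopy (excitation 488 nm, emission 550 nm) at 200×.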

Turning to `CC(C)n1c(/C=C2/C(=O)Nc3ccc(Br)cc32)nc2ccccc21`, the Activity is 4.2% in data set [1]; 8.6% in data set [2]; 64.3% in [5]; 57.2% in [9]; 7.1% in [10]; “Dose-dependent effect” in data set [14]. For the same molecule, the Activity in data set [16] was 18.7%; in [17], “Dose-dependent effect”; in [18], 74.7%; in [21] it was 4.4%. The IC50 at 48 h in data set [3] came out at 56.9 µM. Further, the inhibition result in data set [4] was “Active”. The results for the half-inhibitory concentration (IC50) in [6] and in data set [11] were 13.7 µM and 3.26 µM, respectively. In addition, the inhibition of growth at 50 µM in data set [7], in data set [12] and in data set [22] was over 50% throughout. The result in data set [8], in [15] and in data set [23] was Active. Further, the selectivity ratio in data set [13] turned out to be 8; in data set [19], 17; in data set [20], 9.5.
